Assay results published in ChEMBL document CHEMBL1127795, “Small-molecule immunostimulants. Synthesis and activity of 7,8-disubstituted guanosines and structurally related compounds” (1994).

Columns and labels:
Mus musculus [1] = species: Mus musculus; assay: Ability to act as B-cell mitogens; type: functional; details: read-out: ED50 (the source's name)
Outline: (§1)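 CBA/CaJ mouse spleen cells (1 × 10⁵/0.2 mL) exposed to graded compound concentrations, dissolved in water or DMSO and diluted in medium, for 24 h. [³H]thymidine then added for a further 24 h; incorporation by scintillation counting. ED50 and maximal response expressed relative to a concurrently run standard (loxoribine in most cases).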

Mus musculus [2] = species: Mus musculus; assay: Percent of maximum response was tested for its ability to act as B-cell mitogens (mitogenicity); type: functional; outline: as §1
Mus musculus [3] = species: Mus musculus; assay: Tested to augment the antibody response of B cells to sheep red blood cell (SRBC) challenge (adjuvanticity); Neg indicates a response lower than vehicle control; type: functional, cell-based
Outline: (§2)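 CBA/CaJ spleen cells depleted of T cells with anti-T cell monoclonal antibody (1:1000, 30 min, 4 °C) then complement (37 °C, 45 min). Cultured ± 0.1% SRBC antigen in serum-containing medium with compound from zero to 10⁻³ M for 4 d. Plaque-forming cells counted in agarose with guinea pig complement. ED50 and maximal response relative to a concurrent standard.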

Mus musculus [4] = species: Mus musculus; assay: Percent of maximum response was tested to augment the antibody response of B cells to sheep red blood cell challenge; type: functional; outline: as §2
Mus musculus [5] = species: Mus musculus; assay: Effective dose for its ability to act as B-cell mitogens (mitogenicity); Neg indicates a response lower than vehicle control; type: functional; outline: as §1
YAC-1 [6] = assay: Percent of maximum response was tested for its ability to stimulate the natural killer response in murine in vitro cell assays; type: functional, Mus musculus
YAC-1 [7] = assay: Stimulation of natural killer (NK) response in Yac-1 cell line (mouse, lymphoma); Neg indicates a response lower than vehicle control; type: functional, cell-based
Mus musculus [8] = species: Mus musculus; assay: Augment antibody response of B cells to sheep red blood cell (SRBC) challenge (adjuvanticity); type: functional; details: read-out: ED50 (the source's name); outline: as §2
YAC-1 [9] = assay: Stimulation of natural killer (NK) response in Yac-1 cell line (mouse, lymphoma); type: functional; details: read-out: ED50 (the source's name)

EC50 (Mus musculus [1]) | SMILES | Max response (Mus musculus [2]) | ED50 (Mus musculus [3]) | Max response (Mus musculus [4]) | ED50 (Mus musculus [5]) | Max response (YAC-1 [6]) | ED50 (YAC-1 [7]) | EC50 (Mus musculus [8]) | EC50 (YAC-1 [9])
52 µM | C=CCn1c(=O)n(CCCCO)c2nc(N)nc(O)c21 | 16% | Negative | 12% | – | – | – | – | –
– | C=CCn1c(=O)n([C@@H]2O[C@H](CO)[C@H]3OC(C)(CCC(=O)NC)O[C@H]32)c2nc(N)nc(O)c21 (stereo partly specified) | 0% | Negative | 9% | Negative | 0% | Negative | – | –
819 µM | C=CCn1c(=O)n(C2OC(COC(=O)COC)[C@@H](OC(=O)COC)[C@H]2OC(=O)COC)c2nc(NC(=O)COC)nc(O)c21 (stereo partly specified) | 53% | – | 216% | – | 60% | – | 28 µM | 150 µM
– | CC1OC(n2c(=O)n(C)c3c(O)nc(N)nc32)[C@H](O)[C@@H]1O (stereo partly specified) | – | Negative | 0% | – | – | – | – | –
– | Nc1nc(O)c2c(n1)n(C1OC(CO)[C@@H](O)[C@H]1O)c(=O)n2Cc1ccc(Cl)c(Cl)c1 (stereo partly specified) | 0% | Negative | 55% | Negative | 15% | – | – | 110 µM
– | C=CCN1C(=C(C(=O)OCC)C(=O)OCC)N([C@H]2OC(CO)[C@H]3OC(C)(C)O[C@H]32)c2nc(N)nc(O)c21 (stereo partly specified) | – | Negative | 0% | – | – | – | – | –
– | Nc1nc(O)c2nc(S)n(COCCO)c2n1 | – | Negative | 0% | – | 26% | – | – | 3 µM
50 µM | C=CCn1c(=S)n(C2OC(COC(C)=O)[C@H]3OC(C)(C)O[C@@H]23)c2nc(N)nc(O)c21 (stereo partly specified) | 20% | – | 141% | – | 30% | – | 50 µM | 30 µM
– | Nc1nc(O)c2c(n1)n(C1OC(CO)[C@@H](O)[C@H]1O)c(=O)n2Cc1ccc(OCc2ccccc2)cc1 (stereo partly specified) | – | – | 5% | – | 6% | Negative | 8 µM | –
52 µM | CCCn1c(=O)n(C2CCC(CO)O2)c2nc(N)nc(O)c21 (stereo unspecified) | 84% | – | 118% | – | 102% | – | 6 µM | 14 µM
– | CCCn1c(=O)n(C2CCC(CO)O2)c2nc(NC(=O)C(C)(C)C)nc(O)c21 (stereo unspecified) | 4% | Negative | 19% | Negative | 0% | Negative | – | –
– | Nc1nc(O)c2c(n1)n(C1OC(CO)[C@@H](O)[C@H]1O)c(=O)n2CC(=O)c1ccc(Cl)cc1 (stereo partly specified) | 0% | – | 23% | Negative | – | – | 1620 µM | –
– | C=CCn1c(=S)n(C2OC(CO)[C@@H](O)C(O)[C@H]2O)c2nc(N)nc(O)c21 (stereo partly specified) | – | – | 5% | – | 3% | Negative | 1 µM | –
– | C=CCn1c(=O)n(C2OC(COC(=O)CCC)[C@@H](OC(=O)CCC)[C@H]2OC(=O)CCC)c2nc(NC(=O)CCC)nc(O)c21 (stereo partly specified) | – | – | 109% | – | 12% | Negative | 53 µM | –
– | Nc1nc(O)c2nc(S)n([C@H]3O[C@H](CO)[C@@H](O)[C@H]3O)c2n1 | 6% | Negative | 8% | Negative | 0% | Negative | – | –
82 µM | CCCn1c(=O)n(C2OC(COP(=O)([O-])[O-])[C@@H](O)[C@H]2O)c2nc(N)nc(O)c21.[Li+].[Li+] (stereo partly specified) | 57% | – | 76% | – | 15% | Negative | 15 µM | –
272 µM | C=CCn1c(=O)n([C@H]2CO[C@@H](CO)C2)c2nc(N)nc(O)c21 | 16% | – | 10% | – | 0% | Negative | 83 µM | –
– | Nc1nc(O)c2c(n1)n(C1OC(CO)[C@@H](O)[C@H]1O)c(=O)n2CCN1CCCCC1 (stereo partly specified) | 0% | Negative | 0% | Negative | – | – | – | –
